The source of these data is BindingDB's records for doi:10.1016/j.bmc.2018.05.049 (2018).

The assay deals with T1, Sodium- and chloride-dependent GABA transporter 2 (Mus musculus, UniProt P31649).
T1 sequence (P31649 whole entry): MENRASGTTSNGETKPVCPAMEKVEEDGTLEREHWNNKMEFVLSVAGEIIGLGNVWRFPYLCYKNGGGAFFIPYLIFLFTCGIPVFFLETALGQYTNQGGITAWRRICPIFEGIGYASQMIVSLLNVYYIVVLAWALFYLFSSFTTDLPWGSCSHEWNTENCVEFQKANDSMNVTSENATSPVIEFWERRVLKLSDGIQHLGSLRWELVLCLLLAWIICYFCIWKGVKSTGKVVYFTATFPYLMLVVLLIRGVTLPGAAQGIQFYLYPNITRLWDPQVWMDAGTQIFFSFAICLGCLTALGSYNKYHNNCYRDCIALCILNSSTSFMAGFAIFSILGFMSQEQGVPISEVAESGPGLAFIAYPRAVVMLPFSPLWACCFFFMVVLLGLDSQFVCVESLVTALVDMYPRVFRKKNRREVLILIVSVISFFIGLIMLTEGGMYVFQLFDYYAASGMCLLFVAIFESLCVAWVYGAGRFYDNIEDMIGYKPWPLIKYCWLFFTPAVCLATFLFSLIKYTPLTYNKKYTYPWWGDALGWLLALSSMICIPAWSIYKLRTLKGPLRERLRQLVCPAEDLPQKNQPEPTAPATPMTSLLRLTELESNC
The assay can be described thus: Inhibition of mouse GAT2 expressed in HEK293 cells assessed as decrease in [3H]GABA uptake preincubated for 25 mins followed by [3H]GABA addition measured after 10 mins by liquid scintillation counting analysis. In a few lines:
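[³H]GABA uptake assay in HEK cells expressing the mGAT subtype named in the line, run in triplicate. Potencies are given as pIC₅₀ ± SEM. No SEM is given where only one triplicate measurement was made. Where 100 µM test compound left uptake at or above 50% (pIC₅₀ ≤ 4.00), the percent remaining [³H]GABA uptake at 100 µM is reported instead.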

A word on the IC50: it is the concentration at which inhibition is half-maximal. Take `COc1ccc(C(CC#CCN2CCCC(C(=O)O)C2)(c2ccc(OC)cc2)c2ccc(OC)cc2)cc1` (centres undefined): the IC50 worked out at 33.9 µM.
The same measure for `COc1ccc(C(C#CCN2CCCC(C(=O)O)C2)(c2ccc(OC)cc2)c2ccc3c(c2)OCO3)cc1` (centres undefined): 41.7 µM; for `COc1ccc(C(C#CCCN2CCCC(C(=O)O)C2)(c2ccc(OC)cc2)c2ccc(OC)cc2)cc1` (centres undefined): 35.5 µM; for `COc1ccc(C(OCCN2CCCC(C(=O)O)C2)(c2ccc(OC)cc2C)c2ccc(OC)cc2C)cc1` (centres undefined): 32.4 µM.
